Data: ChEMBL document CHEMBL2407032, “Structural modification of pantothenamides counteracts degradation by pantetheinase and improves antiplasmodial activity” (ACS Med Chem Lett, 2013)
pIC50: −log10 of the molar value.

These molecules were tested on Plasmodium falciparum (assay: Antiplasmodial activity against intraerythrocytic Plasmodium falciparum 3D7 infected in human erythrocytes in fresh RPMI-1640 culture medium assessed as parasite growth inhibition after 96 hrs by microscopic analysis). Conditions: 3D7, 96 h.
Assay type: functional, organism-based
Procedure, shortened: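 3D7 parasites in erythrocytes, started mostly at ring stage, grown 96 h in freshly prepared Albumax-complete RPMI (pantetheinase active) with 1 μM pantothenic acid. IC50 from concentration-response. Mean ± SEM (or range/2) of at least two independent experiments, each in triplicate.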

Structure (SMILES) | pIC50
CCCCCCCNC(=O)CCCNC(=O)[C@H](O)C(C)(C)CO | 4.96
CC(C)(CO)[C@@H](O)C(=O)NCCCC(=O)NCC1CC1 | 4.92
CC(C)CNC(=O)CNC(=O)[C@H](O)C(C)(C)CO | 4.74
CC(C)CCNC(=O)CCCNC(=O)[C@H](O)C(C)(C)CO | 5.05
CCCCCNC(=O)CCNC(=O)[C@H](O)C(C)(C)CO | 3.74
CC(C)CCNC(=O)CNC(=O)[C@H](O)C(C)(C)CO | 4.92
CCCCCCNC(=O)CCNC(=O)[C@H](O)C(C)(C)CO | 3.87
CCCCCCCNC(=O)CNC(=O)[C@H](O)C(C)(C)CO | 4.34
COc1cccc(CNC(=O)CCNC(=O)[C@H](O)C(C)(C)CO)c1 | < 3.70
CC(C)(CO)[C@@H](O)C(=O)NCCC(=O)NCc1ccc(OC(F)(F)F)cc1 | < 3.70
CSCCCNC(=O)CCCNC(=O)[C@H](O)C(C)(C)CO | 5.11
CC(C)(CO)[C@@H](O)C(=O)NCCC(=O)NCC1CCCCC1 | < 3.70
CCSCCNC(=O)CCNC(=O)[C@H](O)C(C)(C)CO | 4.06
CCCNC(=O)CCNC(=O)[C@H](O)C(C)(C)CO | 3.70
CCCNC(=O)CCCNC(=O)[C@H](O)C(C)(C)CO | 4.89
CC(C)(CO)[C@@H](O)C(=O)NCCC(=O)NCc1cccc(C(F)(F)F)c1 | < 3.70
CN(C)c1cccc2c(S(=O)(=O)NCCCCCNC(=O)CCNC(=O)[C@H](O)C(C)(C)CO)cccc12 | < 3.70
CCCCCCCNC(=O)CCNC(=O)[C@H](O)C(C)(C)CO | < 3.70
CC(C)(CO)[C@@H](O)C(=O)NCCC(=O)NCCc1ccccc1 | 4.28
CCCCNC(=O)CCNC(=O)[C@H](O)C(C)(C)CO | < 3.70
CC(C)(CO)[C@@H](O)C(=O)NCCC(=O)NCc1ccccc1 | < 3.70
CSCCCNC(=O)CNC(=O)[C@H](O)C(C)(C)CO | 4.42
CC(C)(CO)[C@@H](O)C(=O)NCCC(=O)NCC1CC1 | 3.83
CC(C)(CO)[C@@H](O)C(=O)NCCC(=O)NCc1ccc(C(F)(F)F)cc1 | 3.97
COc1cccc(CNC(=O)CNC(=O)[C@H](O)C(C)(C)CO)c1 | < 3.70
CC(C)(CO)[C@@H](O)C(=O)NCC(=O)NCC1CCCCC1 | 3.79
CSCCCNC(=O)CCNC(=O)[C@H](O)C(C)(C)CO | 3.84

The molecules below were run on Plasmodium falciparum (assay: Antiplasmodial activity against intraerythrocytic Plasmodium falciparum 3D7 infected in human erythrocytes in heat treated RPMI-1640 culture medium assessed as parasite growth inhibition after 96 hrs by microscopic analysis). Conditions: 3D7, 96 h.
Assay type: functional, organism-based
Procedure, shortened: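 3D7 ring-stage-initiated cultures in erythrocytes, grown 96 h in aged Albumax-complete RPMI. The medium was heat-treated for a prolonged time to reduce pantetheinase activity and held 1 μM pantothenic acid. IC50 from concentration-response. Mean ± SEM (or range/2) of at least two independent experiments, each in triplicate.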

Structure (SMILES) | pIC50
CCCCCNC(=O)CCNC(=O)[C@H](O)C(C)(C)CO | 5.12
CCCCCCNC(=O)CCNC(=O)[C@H](O)C(C)(C)CO | 6.26
COc1cccc(CNC(=O)CCNC(=O)[C@H](O)C(C)(C)CO)c1 | < 3.70
CC(C)(CO)[C@@H](O)C(=O)NCCC(=O)NCc1ccc(OC(F)(F)F)cc1 | 3.87
CC(C)(CO)[C@@H](O)C(=O)NCCC(=O)NCC1CCCCC1 | < 3.70
CCSCCNC(=O)CCNC(=O)[C@H](O)C(C)(C)CO | 6.55
CC(C)(CO)[C@@H](O)C(=O)NCCC(=O)NCc1cccc(C(F)(F)F)c1 | 3.81
CC(C)(CO)[C@@H](O)C(=O)NCCC(=O)NCCc1ccccc1 | 7.70
CC(C)(CO)[C@@H](O)C(=O)NCCC(=O)NCc1ccccc1 | < 3.70
CC(C)(CO)[C@@H](O)C(=O)NCCC(=O)NCc1ccc(C(F)(F)F)cc1 | 3.93
COc1cccc(CNC(=O)CNC(=O)[C@H](O)C(C)(C)CO)c1 | < 3.70
CC(C)(CO)[C@@H](O)C(=O)NCC(=O)NCC1CCCCC1 | 3.85
CSCCCNC(=O)CCNC(=O)[C@H](O)C(C)(C)CO | 6.64

What follows are molecules tested on pantetheinase (assay: Drug metabolism of the compound assessed as compound hydrolysis at 200 uM after 10 mins by fluorescence assay in presence of recombinant human pantetheinase). Conditions: read-out: Drug metabolism.
Assay type: physicochemical

metabolised at 10 min, 200 µM | Structure (SMILES)
5% | CN(C)c1cccc2c(S(=O)(=O)NCCCCCNC(=O)CCCNC(=O)[C@H](O)C(C)(C)CO)cccc12
5% | CC(C)(CO)[C@@H](O)C(=O)NCCCC(=O)NCc1ccc(C(F)(F)F)cc1
5% | CCCCCCCNC(=O)CCCNC(=O)[C@H](O)C(C)(C)CO
5% | CC(C)(CO)[C@@H](O)C(=O)NCCCC(=O)NCC1CC1
5% | CC(C)CNC(=O)CNC(=O)[C@H](O)C(C)(C)CO
5% | CC(C)CCNC(=O)CCCNC(=O)[C@H](O)C(C)(C)CO
5% | CC(C)CCNC(=O)CNC(=O)[C@H](O)C(C)(C)CO
5% | CCCCCCCNC(=O)CNC(=O)[C@H](O)C(C)(C)CO
5% | CC(C)(CO)[C@@H](O)C(=O)NCCCC(=O)NCc1cccc(C(F)(F)F)c1
5% | CSCCCNC(=O)CCCNC(=O)[C@H](O)C(C)(C)CO
5% | CCCNC(=O)CCCNC(=O)[C@H](O)C(C)(C)CO
5% | CSCCCNC(=O)CNC(=O)[C@H](O)C(C)(C)CO
5% | COc1cccc(CNC(=O)CNC(=O)[C@H](O)C(C)(C)CO)c1
5% | CC(C)(CO)[C@@H](O)C(=O)NCC(=O)NCC1CCCCC1
